# From ChEMBL document CHEMBL1140471, “Inhibitors of NF-kappaB derived from thalidomide” (Bioorg Med Chem Lett, 2007)
# Assay: Inhibition of IL-1-alpha-induced NF-kappaB activation in HeLa cells assessed as blocking of p50/p65 nuclear translocation
# Format: cell-based
# Details: Homo sapiens
# Procedure, shortened: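 HeLa cells stimulated with IL-1α (5 ng/ml) with or without compound for 30 min, then fixed and immunostained for p65 with Hoechst nuclear counterstain. Plates were scanned by fluorescence imaging microscopy. IC50 = concentration reducing nuclear minus cytoplasmic p65 fluorescence by 50%.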
row,Compound,IC50 [µM]
1,COC(=O)c1ccc2c(c1)C(=O)N(c1c(C(C)C)cccc1C(C)C)C2=O,> 50
2,CC(C)c1cccc(C(C)C)c1N1C(=O)c2ccc(OS(N)(=O)=O)cc2C1=O,> 50
3,CC(=O)Nc1ccc2c(c1)C(=O)N(c1c(C(C)C)cccc1C(C)C)C2=O,> 50
4,CC(C)c1ccccc1N1C(=O)c2ccc(O)cc2C1=O,> 50
5,CC(C)c1cccc(C(C)C)c1N1C(=O)c2ccc(C(=O)O)cc2C1=O,> 50
6,CC(C)(C)c1ccccc1N1C(=O)c2ccc(O)cc2C1=O,> 50
7,CCCc1ccccc1N1C(=O)c2ccc(O)cc2C1=O,> 50
8,O=C1c2ccc(O)cc2C(=O)N1c1c(Br)cccc1Br,0.43
9,Cc1ccc2c(c1)C(=O)N(c1c(C(C)C)cccc1C(C)C)C2=O,> 50
10,O=C1c2ccc(O)cc2C(=O)N1c1c(F)cccc1F,> 50
11,O=C1c2ccc(O)cc2C(=O)N1c1c(Cl)cccc1Cl,> 50
12,CC(C)c1cccc(C(C)C)c1N1C(=O)c2ccc(O)cc2C1=O,0.53
13,CC(C)c1cccc(C(C)C)c1N1C(=O)c2ccc(Cl)cc2C1=O,> 50
14,Cc1cccc(C)c1N1C(=O)c2ccc(O)cc2C1=O,> 50
15,CC(C)c1cccc(C(C)C)c1N1C(=O)c2cccc(O)c2C1=O,4.95
16,CCc1cccc(CC)c1N1C(=O)c2ccc(O)cc2C1=O,> 50
17,CC(C)c1cccc(C(C)C)c1N1C(=O)c2ccccc2C1=O,> 50
18,CC(C)c1cccc(C(C)C)c1N1C(=O)c2cccc(N)c2C1=O,> 50
19,CC(C)c1cccc(C(C)C)c1N1C(=O)c2ccc(N)cc2C1=O,29.5
20,CC(C)c1cccc(C(C)C)c1N1C(=O)c2cccc([N+](=O)[O-])c2C1=O,> 50
21,CC(C)c1cccc(C(C)C)c1N1C(=O)c2ccc([N+](=O)[O-])cc2C1=O,> 50
22,CC(C)(C)c1ccc(S(=O)(=O)/C=C/C#N)cc1 [BAY-11-7085],0.1
23,Nc1cccc2c1C(=O)N(C1CCC(=O)NC1=O)C2=O (centres undefined) [POMALIDOMIDE],1.27
24,O=C1CCC(N2C(=O)c3ccccc3C2=O)C(=O)N1 (centres undefined) [THALIDOMIDE],2.04
